Source: ChEMBL document CHEMBL2157878, “In vitro cellular uptake and dimerization of signal transducer and activator of transcription-3 (STAT3) identify the photosensitizing and imaging-potential of isomeric photosensitizers derived from chlorophyll-a and bacteriochlorophyll-a” (J Med Chem, 2011)
One block for each molecule: values may come before it. Calls of active or inactive are those of the source. No cut-off for these calls is given here.

Key:
BCC1 [1] = assay: Induction of apoptosis in human BCC1 cells assessed as survival after 24 hrs by trypan blue assay; assay type: functional, cell-based
Summary of the method: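 BCC1 cells were loaded for 2 h in serum-free DMEM with 2-fold serial dilutions of photosensitizer. After washing, they were illuminated in serum-free medium at 37° with 665 nm dye-laser light for 9 min (3 J/cm²). Cells were then cultured 24 h in DMEM/10% FCS and trypsinized. Trypan blue-excluding cells were counted by hemocytometer and expressed relative to untreated controls.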

[2] = Drug uptake in human BCC1 cells assessed as deposition in mitochondria at 3.2 uM after 30 mins by phase contrast microscopy; assay type: ADME; settings: bcc1, 0.5 h
Summary of the method: (§1)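 BCC1 cells incubated 30 min in serum-free DMEM with 3.2 μM or 0.2 μM PS, washed, and imaged at 640X under phase contrast or HPPH fluorescence. Cultures then kept a further 4 h in PS- and serum-free DMEM and imaged again under the same conditions to follow subcellular redistribution.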

Colon 26 [3] = assay: Antitumor activity against mouse Colon 26 cells xenografted in parenterally dosed BALB/c mouse assessed as tumor cure at 1 umol/kg after 24 hrs followed by illumination with 128 J/cm'2, 14 mW/cm'2 laser light measured after 60 days; assay type: functional
Summary of the method: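 Subcutaneous Colon26 tumours in BALB/c mice (10/group), dosed at 4–5 mm diameter with 1 μmol/kg PS. At 24 h, unanaesthetised restrained mice received laser light to the tumour (665, 660 or 674 nm by compound; 128 J/cm², 14 mW/cm²). Tumours measured daily (V = L·W²/2). Cure means no palpable tumour by day 60–90. Euthanasia at 400 mm³.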

[4] = Drug uptake in human BCC1 cells at 200 nM after 30 mins by fluorescent microscopy; settings: bcc1, 30 min, 0.2 µM
[5] = Drug uptake in human BCC1 cells assessed as subcellular localization at 3.2 uM after 4 hrs by phase contrast microscopy; assay type: ADME, cell-based; settings: bcc1, 4 h; summary of the method: as §1
[6] = Drug uptake in human BCC1 cells assessed as deposition in mitochondria at 3.2 uM after 30 mins by HPPH fluorescence spectrophotometry; assay type: ADME; settings: bcc1, 0.5 h; summary of the method: as §1
[7] = Drug uptake in human BCC1 cells assessed as subcellular localization at 3.2 uM after 4 hrs by HPPH fluorescence spectrophotometry; assay type: ADME, cell-based; settings: bcc1, 4 h; summary of the method: as §1
BCC1 [8] = assay: Increase in STAT3 cross linking level in human BCC1 cells assessed as dimerization of STAT3 after 9 mins by Western blotting in presence of 665 nm light
[9] = Drug uptake in human BCC1 cells assessed as deposition in mitochondria at 200 nM after 30 mins by HPPH fluorescence spectrophotometry; assay type: ADME; settings: bcc1, 0.5 h, 0.2 µM
Summary of the method: (§2)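 BCC1 cells in subconfluent culture, washed and incubated 30 min in serum-free DMEM with 200 nM PS. Washed free of PS and imaged at 640X under phase contrast and HPPH fluorescence (Ex 410/40, Em 675/750 nm). Cell PS also quantified by solubilising cells and reading fluorescence (Ex 415, Em 667 nm).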

BCC1 [10] = assay: Reduction in EGFR levels in human BCC1 cells after 9 mins by Western blotting in presence of 665 nm laser light; assay type: functional, cell-based
Summary of the method: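 BCC1 cells were incubated 2 h in serum-free DMEM with 2-fold serially diluted photosensitizer, washed, and illuminated with 665 nm light for 9 min (3 J/cm²). They were extracted immediately in RIPA buffer. Extracts (20 μg protein) were run on 6–10% SDS gels and immunoblotted for STAT3, EGFR, p38 and P-p38 with ECL detection. STAT3 crosslinking was scored as percent conversion of monomer into dimer form I.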

[11] = test system: BCC1 cells (Homo sapiens); assay: Ratio of drug uptake in human BCC1 cells in serum free medium to drug uptake in human BCC1 cells in medium containing 10% fetal calf serum by fluorescent microscopy
[12] = target: MAP kinase p38 (Homo sapiens) (UniProt O15264+Q15759+Q16539+P53778); assay: Activation of p38 MAPK in human BCC1 cells assessed as dimerization of STAT3 after 9 mins by Western blotting in presence of 665 nm laser light; assay type: cell-based
Summary of the method: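 Subconfluent BCC1 cells, 2 h in serum-free DMEM with 2-fold serially diluted PS, then 665 nm dye-laser light for 9 min at 37°C (3 J/cm²) in serum-free medium. Cells extracted immediately and lysed in RIPA. 20 μg protein run on 6–10% SDS gels and immunoblotted for STAT3, p38/P-p38 and EGFR with ECL detection. Crosslinking given as % monomeric STAT3 converted to dimer form I.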

[13] = Drug uptake in human BCC1 cells assessed as deposition in mitochondria at 200 nM after 30 mins by phase contrast microscopy; assay type: ADME; settings: bcc1, 0.5 h, 0.2 µM; summary of the method: as §2
Heart = assay: Drug uptake in BALB/c mouse heart xenografted with mouse Colon 26 cells at 150 uCi administered parenterally after 2 hrs by PET analysis; assay type: ADME, tissue-based; settings: in vivo, other
[14] = Drug uptake in BALB/c mouse tumor xenografted with mouse Colon 26 cells at 150 uCi administered parenterally after 2 hrs by PET analysis; assay type: ADME, Neoplasm; settings: in vivo, other
Muscle tissue = assay: Drug uptake in BALB/c mouse muscle xenografted with mouse Colon 26 cells at 150 uCi administered parenterally after 2 hrs by PET analysis; assay type: ADME, tissue-based; settings: in vivo
[15] = Photostability of the compound in 17% bovine calf serum assessed as rate of photobleaching at 6.5 uM after 20 to 22 mins in presence of light (75 mW/cm'2); assay type: ADME; settings: cattle, read-out: Drug degradation
Summary of the method: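 Equimolar (6.5 μM) photosensitizer solutions in 17% bovine calf serum were irradiated at 75 mW/cm². Absorption spectra were recorded at successive time points, and the normalized long-wavelength absorbance was plotted against time to follow photobleaching.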

Colon 26 [16] = assay: Photosensitizing activity in mouse Colon 26 assessed as cell viability at 0.0625 uM after 24 hrs followed by illumination with 665 nm laser light and 48 hrs incubation in dark by MTT assay in presence of serum; assay type: functional, cell-based
Summary of the method: (§3)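 Colon26 cells, 3×10³/well in RPMI/10% FCS, were incubated 24 h in the dark with photosensitizer at 0.3 μM or 0.0625 μM. Medium was replaced with drug-free complete medium before illumination at 0–4 J/cm², 3.2 mW/cm², at each compound's peak wavelength (660, 665 or 674 nm). After 48 h in the dark, MTT was added for the last 4 h and absorbance read at 570 nm. Four replicate wells per condition, three independent experiments.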

Mus musculus [17] = assay: Drug uptake in BALB/c mouse xenografted with mouse Colon 26 cells at 1 umol/kg, iv after 24 hrs by fluorescence imaging; assay type: ADME, organism-based; settings: in vivo
Summary of the method: (§4)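 BALB/c mice (3/group) with Colon26 tumours (1×10⁶ cells s.c., right axilla, grown to 4–5 mm) were shaved and given 1.0 μmol/kg PS i.v. Whole-body fluorescence imaged under ketamine/xylazine at 24, 48 and 72 h: 540/40 nm illumination, long-pass emission filter, spectral unmixing of autofluorescence. Read-out is mean intensity of a 20 mm tumour ROI (AU), mean ± SD of 3 mice.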

[18] = Drug uptake in human BCC1 cells assessed as deposition in mitochondria at 0.2 uM after 30 mins by HPPH fluorescence spectrophotometry; assay type: ADME; settings: bcc1, 0.5 h; summary of the method: as §2
Colon 26 [19] = assay: Drug uptake in mouse Colon 26 cells at 800 nM after 24 hrs by flow cytometry; assay type: ADME, cell-based; settings: colon 26, 24 h, 0.8 µM
Summary of the method: (§5)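 Colon26 cells seeded at 0.33×10⁶ per well and grown overnight, then given 100–800 nM PS in triplicate at 37°C, with no-PS wells for autofluorescence. Harvested by trypsin, spun cold, and run on flow cytometry (Ex 633 nm, Em 730±45 nm, 10,000 events). Value is mean fluorescence of triplicates minus autofluorescence.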

Colon 26 [20] = assay: Photosensitizing activity in mouse Colon 26 assessed as cell viability at 0.3 uM after 24 hrs followed by illumination with 665 nm laser light and 48 hrs incubation in dark by MTT assay; assay type: functional, cell-based; summary of the method: as §3
Colon 26 [21] = assay: Drug uptake in mouse Colon 26 cells at 400 nM after 24 hrs by flow cytometry; assay type: ADME, cell-based; settings: colon 26, 24 h, 0.4 µM; summary of the method: as §5
Mus musculus [22] = assay: Drug uptake in BALB/c mouse xenografted with mouse Colon 26 cells at 1 umol/kg, iv after 72 hrs by fluorescence imaging; assay type: ADME, organism-based; settings: in vivo; summary of the method: as §4
Liver = assay: Drug uptake in parenterally dosed BALB/c mouse liver xenografted with mouse Colon 26 cells after 72 hrs by PET analysis; assay type: ADME, organism-based; settings: in vivo
Summary of the method: (§6)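 Tumor-bearing BALB/c mice (Colon26, subcutaneous) received ¹²⁴I-labeled photosensitizer via the tail vein at 15–50 μCi. Three mice per time point were sacrificed at 24, 48 and 72 h. Organs were removed, weighed and counted in a γ-well counter. Uptake was expressed as %ID/g tissue.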

Spleen = assay: Drug uptake in parenterally dosed BALB/c mouse spleen xenografted with mouse Colon 26 cells after 72 hrs by PET analysis; assay type: ADME, organism-based; settings: in vivo; summary of the method: as §6
[23] = Drug uptake in human BCC1 cells assessed as subcellular localization at 0.2 uM after 4 hrs by phase contrast microscopy; assay type: ADME, cell-based; settings: bcc1, 4 h; summary of the method: as §1
[24] = Drug uptake in BALB/c mouse tumor xenografted with mouse Colon 26 cells at 1 umol/kg, iv after 24 hrs by fluorescence imaging; assay type: ADME, organism-based, Neoplasm; settings: in vivo; summary of the method: as §4
[25] = Drug uptake in human BCC1 cells assessed as subcellular localization at 0.2 uM after 4 hrs by HPPH fluorescence spectrophotometry; assay type: ADME, cell-based; settings: bcc1, 4 h; summary of the method: as §1
[26] = Drug uptake in tumor of BALB/c mouse xenografted with mouse Colon 26 cells at 1 umol/kg, iv after 24 hrs by fluorescence imaging; assay type: ADME, organism-based, Neoplasm; settings: in vivo
Summary of the method: (§7)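 BALB/c mice carried subcutaneous Colon26 tumors (1×10⁶ cells, right posterior axilla) grown to 4–5 mm and were given 1 μmol/kg i.v. At 24 h the tumor was surgically removed and imaged, and the skin flap was imaged separately. Excitation was 540/40 nm with long-pass emission, followed by spectral unmixing of autofluorescence.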

[27] = Drug uptake in human BCC1 cells at 200 nM incubated for 30 mins measured after 4 to 24 hrs by fluorescent microscopy; assay type: ADME, cell-based; settings: bcc1, 0.5 h, 0.2 µM
Zone of skin = assay: Drug uptake in skin of BALB/c mouse xenografted with mouse Colon 26 cells measured after removal of tumor at 1 umol/kg, iv after 24 hrs by fluorescence imaging; assay type: ADME, organism-based; settings: in vivo; summary of the method: as §7
Mus musculus [28] = assay: Drug uptake in BALB/c mouse xenografted with mouse Colon 26 cells at 1 umol/kg, iv after 48 hrs by fluorescence imaging; assay type: ADME, organism-based; settings: in vivo; summary of the method: as §4
[29] = Drug uptake in human BCC1 cells assessed as deposition in mitochondria at 0.2 uM after for 30 mins by phase contrast microscopy; assay type: ADME; settings: bcc1, 0.5 h; summary of the method: as §2
Intestine = assay: Drug uptake in parenterally dosed BALB/c mouse intestine xenografted with mouse Colon 26 cells after 72 hrs by PET analysis; assay type: ADME, organism-based; settings: in vivo, other; summary of the method: as §6

Drug uptake [2]: Active | Drug uptake [4]: Active | Drug uptake [5]: Active | Drug uptake [6]: Active | Drug uptake [7]: Active | Drug uptake [9]: Active | Ratio [11]: 5 | Activity [12]: Active | Drug uptake [13]: Active
Compound: CCC1=C(C)c2cc3[nH]c(cc4nc(c5c6[nH]c(cc1n2)c(C)c6C(=O)C5)C(CCC(=O)OC)[C@@H]4C)c(C)c3C(C)OCc1cccc(I)c1 (some centres not stated)
Activity (BCC1 [1]): Dose-dependent effect | Activity (Colon 26 [3]): 20% | Activity (BCC1 [8]): Active | Activity (BCC1 [10]): Active

Drug uptake (Heart): Active | Drug uptake [14]: Active | Drug uptake (Muscle tissue): Active
Compound: OC[C@H]1O[C@@H](O)[C@H]([18F])[C@@H](O)[C@@H]1O [FLUDEOXYGLUCOSE-F18]

degraded at 6.5 µM [15]: 50% | Drug uptake (Mus musculus [17]): Active | Drug uptake [18]: Active | Drug uptake (Colon 26 [19]): Active | Drug uptake (Colon 26 [21]): Active | Drug uptake (Mus musculus [22]): Active | Drug uptake (Liver): Active | Drug uptake (Spleen): Active | Drug uptake [23]: Active | Drug uptake [24]: Active | Drug uptake [9]: Active | Drug uptake [25]: Active | Drug uptake [26]: Active | Drug uptake [27]: Active | Drug uptake (Zone of skin): Not Active | Drug uptake (Mus musculus [28]): Active | Drug uptake [29]: Active | Ratio [11]: 4 | Activity [12]: Active | Drug uptake (Intestine): Active | Drug uptake [13]: Active
Compound: CCC1=C(C)c2cc3[nH]c(cc4nc(c5c6[nH]c(cc1n2)c(C)c6C(=O)C5)C(CCC(=O)O)[C@@H]4C)c(C)c3C(C)OCc1cccc(I)c1 (some centres not stated)
Activity (Colon 26 [16]): Active | Activity (BCC1 [1]): Dose-dependent effect | Activity (Colon 26 [20]): Active | Activity (BCC1 [8]): Active | Activity (BCC1 [10]): Active
